Active and inactive are the calls of the source. The rule behind the calls is not given here.

The nature of data set [1]: Effective permeability of compound by PAMPA-BBB assay. The class given is ADME. The settings on record: read-out: Peff. In general terms: PAMPA measures passive passage across an artificial lipid membrane.
The test system of data set [2] is PC-12. Put plainly: Protection against 6-OHDA-induced apoptosis in rat PC12 cells assessed as early apoptotic cells at 20 uM incubated for 24 hrs by annexin V FITC/propidium iodide staining based flow cytometry (reference value: 19.2 %). The class given is functional.
Data set [3] relates to PC-12. Put plainly: Prevention of 6-OHDA-induced calcium overload in rat PC12 cells assessed as reduction in intracellular free calcium by measuring mean fluorescence intensity at 10 uM pretreated with compound followed by 6-OHDA addition measured after 24 hrs by Fluo-3AM based fluorescence assay (reference value: 6708.18%). The class given is functional.
Data set [4] deals with T1, Nuclear factor erythroid 2-related factor 2 (Mus musculus) (UniProt Q60795).
T1 sequence (whole entry): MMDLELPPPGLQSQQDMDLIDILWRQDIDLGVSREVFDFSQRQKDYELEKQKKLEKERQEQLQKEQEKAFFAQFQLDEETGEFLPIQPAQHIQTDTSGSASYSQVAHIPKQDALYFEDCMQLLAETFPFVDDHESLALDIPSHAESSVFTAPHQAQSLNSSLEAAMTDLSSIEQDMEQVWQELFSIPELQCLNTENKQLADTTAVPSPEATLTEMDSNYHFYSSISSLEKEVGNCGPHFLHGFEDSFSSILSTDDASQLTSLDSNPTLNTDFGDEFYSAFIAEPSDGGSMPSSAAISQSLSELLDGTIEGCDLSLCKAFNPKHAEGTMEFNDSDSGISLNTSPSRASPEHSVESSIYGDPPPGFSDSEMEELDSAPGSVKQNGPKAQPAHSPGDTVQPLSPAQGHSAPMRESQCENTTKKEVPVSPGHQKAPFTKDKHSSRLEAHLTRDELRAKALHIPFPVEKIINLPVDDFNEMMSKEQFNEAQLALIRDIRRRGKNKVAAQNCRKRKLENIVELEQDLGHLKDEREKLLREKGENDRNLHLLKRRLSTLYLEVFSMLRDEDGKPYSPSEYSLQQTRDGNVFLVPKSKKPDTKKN
Put plainly: Activation of Nrf2 in mouse BV2 cells assessed as upregulation of TrxR1 protein expression after 24 hrs by Western blot analysis. The class given is cell-based. Conditions: BV-2, filed as activator, dose 5-20 µM. A digest of the protocol: (§1)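 BV2 microglia exposed to compound for 24 h over a concentration series; Nrf2, NQO1, HO-1, TrxR1, GCLM and GCLC protein levels read by Western blot.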
For orientation: Immunoblotting shows a protein as a band on a membrane.

Data set [5] concerns the target T2, Nuclear factor erythroid 2-related factor 2 (Rattus norvegicus) (UniProt O54968).
T2 sequence (whole entry): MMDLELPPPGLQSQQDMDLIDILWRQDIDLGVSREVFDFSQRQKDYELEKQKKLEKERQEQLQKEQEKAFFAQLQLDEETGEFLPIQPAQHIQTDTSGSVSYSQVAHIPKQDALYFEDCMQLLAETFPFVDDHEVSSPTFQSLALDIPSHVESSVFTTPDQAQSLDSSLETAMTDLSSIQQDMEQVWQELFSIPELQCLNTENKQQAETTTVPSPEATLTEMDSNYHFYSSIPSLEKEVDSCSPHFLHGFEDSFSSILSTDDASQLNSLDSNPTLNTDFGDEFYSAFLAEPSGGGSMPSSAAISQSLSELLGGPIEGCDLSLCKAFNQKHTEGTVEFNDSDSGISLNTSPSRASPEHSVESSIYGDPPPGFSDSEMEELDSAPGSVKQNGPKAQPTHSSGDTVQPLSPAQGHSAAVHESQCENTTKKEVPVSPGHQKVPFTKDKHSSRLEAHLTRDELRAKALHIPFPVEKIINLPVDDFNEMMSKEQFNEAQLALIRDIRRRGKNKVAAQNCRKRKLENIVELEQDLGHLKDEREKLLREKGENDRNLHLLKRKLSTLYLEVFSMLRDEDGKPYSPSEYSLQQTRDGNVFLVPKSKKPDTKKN
Put plainly: Activation of Nrf2 in rat PC12 cells assessed as increase in NQO1 protein level after 24 hrs by Western blot analysis. The class given is cell-based. Conditions: PC-12, filed as activator, dose 5-20 µM. A digest of the protocol:
(§2)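 PC12 cells treated with compound for 24 h at rising concentrations; NQO1, HO-1, TrxR1, GCLM, GCLC protein detected by Western blot.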

The subject of data set [6] is PC-12. Put plainly: Protection against H2O2-induced apoptosis in rat PC12 cells assessed as late apoptotic cells at 20 uM incubated for 24 hrs by annexin V FITC/propidium iodide staining based flow cytometry (reference value: 16.2 %). The class given is functional. In general terms: In flow cytometry, cells or beads pass a laser one at a time.
Data set [7] in a line: Antioxidant activity assessed as ABTS radical scavenging activity. The class given is functional.
Data set [8] concerns PC-12. Put plainly: Neuroprotective activity against 6-OHDA-induced cell death in rat PC12 cells assessed as cell viability at 20 uM preincubated for 30 mins in presence of ZNPP […] and measured after 24 hrs by MTT assay. The class given is functional, cell-based. Conditions: time 24.5 hrs.
For data set [9], the target named is T2, Nuclear factor erythroid 2-related factor 2 (Rattus norvegicus). Put plainly: Activation of Nrf2 in rat PC12 cells assessed as increase in TrxR1 protein level after 24 hrs by Western blot analysis. The class given is cell-based. The settings on record: PC-12, filed as activator, dose 5-20 µM. In outline:
as §2

For data set [10], the system named is PC-12. Put plainly: Protection against H2O2-induced apoptosis in rat PC12 cells assessed as necrotic cells at 20 uM incubated for 24 hrs by annexin V FITC/propidium iodide staining based flow cytometry (reference value: 0.6 %). The class given is functional.
For data set [11], the system named is PC-12. Put plainly: Prevention of H2O2-induced calcium overload in rat PC12 cells assessed as reduction in intracellular free calcium by measuring mean fluorescence intensity at 10 uM pretreated with compound followed by H2O2 addition measured after 24 hrs by Fluo-3AM based fluorescence assay (reference value: 17791.36%). The class given is functional.
The target of data set [12] is T1, Nuclear factor erythroid 2-related factor 2 (Mus musculus). Put plainly: Activation of Nrf2 in mouse BV2 cells assessed as decrease in LPS-induced NO production pretreated with compound followed by LPS stimulation after 18 hrs by Griess reagent based assay. The class given is cell-based. Conditions: BV-2, filed as activator, dose 5-20 µM. In outline: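 BV2 microglia pretreated with compound, then LPS (1µg/mL) for 18 h; NO in medium measured by Griess method; mean ± SD, n = 3.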

Data set [13] concerns PC-12. Put plainly: Protection against 6-OHDA-induced apoptosis in rat PC12 cells assessed as late apoptotic cells at 5 uM incubated for 24 hrs by annexin V FITC/propidium iodide staining based flow cytometry (reference value: 7.6 %). The class given is functional.
Data set [14] deals with PC-12. Put plainly: Prevention of 6-OHDA-induced calcium overload in rat PC12 cells assessed as reduction in intracellular free calcium by measuring mean fluorescence intensity at 5 uM pretreated with compound followed by 6-OHDA addition measured after 24 hrs by Fluo-3AM based fluorescence assay (reference value: 6708.18%). The class given is functional.
For data set [15], the target named is T1, Nuclear factor erythroid 2-related factor 2 (Mus musculus). Put plainly: Activation of Nrf2 in mouse BV2 cells assessed as upregulation of GCLM protein expression after 24 hrs by Western blot analysis. The class given is cell-based. The settings on record: BV-2, filed as activator, dose 5-20 µM. A digest of the protocol: as §1
Data set [16] has the same target. Put plainly: Activation of Nrf2 in mouse BV2 cells assessed as upregulation of NQO-1 protein expression after 24 hrs by Western blot analysis. The class given is cell-based. The settings on record: BV-2, filed as activator, dose 5-20 µM. A digest of the protocol: as §1
The subject of data set [17] is PC-12. Put plainly: Protection against 6-OHDA-induced apoptosis in rat PC12 cells assessed as late apoptotic cells at 10 uM incubated for 24 hrs by annexin V FITC/propidium iodide staining based flow cytometry (reference value: 7.6 %). The class given is functional.
The test system of data set [18] is BV-2. Put plainly: Antiinflammatory activity in mouse BV2 cells transfected with Nrf2 siRNA assessed as reduction in LPS-induced NO production at 20 uM pretreated with compound followed by LPS stimulation for 18 hrs.
The target of data set [19] is T2, Nuclear factor erythroid 2-related factor 2 (Rattus norvegicus). Put plainly: Activation of Nrf2 in rat PC12 cells assessed as increase in HO-1 protein level after 24 hrs by Western blot analysis. Conditions: PC-12, filed as activator, dose 5-20 µM. The class given is cell-based. A digest of the protocol:
as §2

Regarding `CCN(C)C(=O)N1CCN(C(=O)/C=C/c2ccc(F)cc2)C1=O`, the Papp in data set [1] is 6.78 ×10⁻⁶ cm/s. For the same compound, the Activity in data set [2] is 5.2%; in data set [4] it was “Dose-dependent effect”; in data set [5], “Dose-dependent effect”; in [6], 3.7%; in [9], “Dose-dependent effect”; in data set [10] it was 0.3%. For the same compound, the Activity entry in [12] was “Dose-dependent effect”; in data set [13], 6.4%; in data set [15], “Dose-dependent effect”; in data set [16] it was “Dose-dependent effect”; in [17], 6.3%; in data set [19], “Dose-dependent effect”. Besides, the Flu intensity in data set [3] stood at 4204.33; in data set [11], 7793.41; in data set [14], 4910.91. Moreover, the outcome in data set [7], in data set [8] and in data set [18] was inactive.

These data come from ChEMBL document CHEMBL4732088, “Identification and optimization of piperlongumine analogues as potential antioxidant and anti-inflammatory agents via activation of Nrf2” (Eur J Med Chem, 2021).
